The source made the active and inactive calls. The calls are words filed in the database; no cut-off is given here.
What was measured:
Mus musculus [1] = assay: Effect on passive avoidance in mouse assessed as latency time to enter dark room in training session at 10 mg/kg, ip treated 20 mins before training session; type: functional; conditions: route intraperitoneal
Summary of the method: (§1)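 Same step-through passive avoidance without scopolamine. Punishment is a 40 cm fall into 10 °C water on entering the dark room. Mice not entering within 60 s at training were excluded. Compound given ip at 1:10 dilution steps, 20 min before training, in saline or saline/DMSO 4:1. Controls received an extra saline injection right after training. Latency to enter the dark room recorded at training and at next-day retention.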

Mus musculus [2] = species: Mus musculus; assay: Toxicity in mouse assessed as spontaneous motility and inspection activity after 5 mins by hole board test; type: organism-based; conditions: in vivo
Summary of the method: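 Hole-board: 40 cm square plane with 16 holes of 3 cm, arranged 4×4. Each mouse placed centrally and free to move for […]. Photocells counted locomotion (spontaneous motility) and hole exploration, both as counts in 5 min. Compared with saline-treated mice.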

Mus musculus [3] = assay: Effect on passive avoidance in mouse assessed as latency time to enter dark room in retention session at 10 mg/kg, ip treated 20 mins before training session; type: functional; conditions: route intraperitoneal; summary of the method: as §1
Mus musculus [4] = species: Mus musculus; assay: Toxicity in mouse assessed as motor coordination after 45 mins by rotarod test; type: organism-based; conditions: in vivo, 0.75 h
Summary of the method: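 Rota-rod: rod 30 cm long, 15 cm above the base, split into five sections, rotating at 16 rpm. Falls counted over 30 s. Mice with fewer than 3 or more than 6 falls in the pretest were rejected. Performance measured at pretest and 15, 30 and 45 min after test start. Compared with saline-treated mice.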

Mus musculus [5] = assay: Antiamnesic activity in scopolamine-induced mouse assessed as latency time to enter dark room in training session at 1.0 mg/kg, ip treated 20 mins before training session by passive avoidance test; type: functional; conditions: route intraperitoneal
Summary of the method: (§2)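 Step-through passive avoidance in mice: lit and dark compartments joined by a guillotine door. Entering the dark side drops the mouse 40 cm into 10 °C water, a non-painful punishment. Mice not entering within 60 s at training were excluded. Compound given ip at 1:10 dilution steps […], 20 min before training. Vehicle was saline or saline/DMSO 4:1. Scopolamine 1.5 mg/kg ip immediately after punishment. Retention tested next day. MED is the lowest dose reversing amnesia.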

Mus musculus [6] = species: Mus musculus; assay: Effect on passive avoidance in mouse treated 20 mins before training session; type: functional; conditions: read-out: MED; summary of the method: as §1
Mus musculus [7] = assay: Antiamnesic activity in scopolamine-induced mouse assessed as latency time to enter dark room in retention session at 1.0 mg/kg, ip treated 20 mins before training session by passive avoidance test; type: functional; conditions: route intraperitoneal; summary of the method: as §2
Mus musculus [8] = assay: Antiamnesic activity in ip dosed mouse assessed as reversal of scopolamine-induced memory loss treated 20 mins before training session by passive avoidance test; type: functional; conditions: read-out: MED; summary of the method: as §2
Mus musculus [9] = assay: Antiamnesic activity in mouse assessed as reversal of scopolamine-induced memory loss at 10 mg/kg, ip treated 20 mins before training session by passive avoidance test; type: functional, organism-based; set-up: dose 10 mg/kg; summary of the method: as §2
Mus musculus [10] = assay: Antiamnesic activity in scopolamine-induced mouse assessed as latency time to enter dark room in training session at 0.01 mg/kg, ip treated 20 mins before training session by passive avoidance test; type: functional; conditions: route intraperitoneal; summary of the method: as §2
Mus musculus [11] = assay: Antiamnesic activity in scopolamine-induced mouse assessed as latency time to enter dark room in retention session at 0.01 mg/kg, ip treated 20 mins before training session by passive avoidance test; type: functional; conditions: route intraperitoneal; summary of the method: as §2
Mus musculus [12] = assay: Effect on passive avoidance in mouse assessed as latency time to enter dark room in training session at 1.0 mg/kg, ip treated 20 mins before training session; type: functional; conditions: route intraperitoneal; summary of the method: as §1
Mus musculus [13] = assay: Effect on passive avoidance in mouse assessed as latency time to enter dark room in retention session at 1.0 mg/kg, ip treated 20 mins before training session; type: functional; conditions: route intraperitoneal; summary of the method: as §1
Mus musculus [14] = assay: Antiamnesic activity in scopolamine-induced mouse assessed as latency time to enter dark room in retention session at 0.1 mg/kg, ip treated 20 mins before training session by passive avoidance test; type: functional; conditions: route intraperitoneal; summary of the method: as §2
Mus musculus [15] = assay: Antiamnesic activity in scopolamine-induced mouse assessed as latency time to enter dark room in training session at 0.1 mg/kg, ip treated 20 mins before training session by passive avoidance test; type: functional; conditions: route intraperitoneal; summary of the method: as §2
Mus musculus [16] = assay: Antiamnesic activity in scopolamine-induced mouse assessed as latency time to enter dark room in retention session at 10 mg/kg, ip treated 20 mins before training session by passive avoidance test; type: functional; conditions: route intraperitoneal; summary of the method: as §2
Mus musculus [17] = assay: Antiamnesic activity in scopolamine-induced mouse assessed as latency time to enter dark room in training session at 10 mg/kg, ip treated 20 mins before training session by passive avoidance test; type: functional; conditions: route intraperitoneal; summary of the method: as §2

Structure (SMILES) | Activity (Mus musculus [2]) | Activity (Mus musculus [4]) | minimal effective dose (Mus musculus [6]) | minimal effective dose (Mus musculus [8]) | Activity (Mus musculus [9]) | further results
CC(=O)N[C@H]1CC[C@@H](NS(=O)(=O)c2ccc(F)cc2)CC1 | Non-toxic | Non-toxic | 10 mg/kg | 1 mg/kg | – | Activity (Mus musculus [1]): 32 s; Activity (Mus musculus [3]): 156.6 s; Activity (Mus musculus [5]): 19.1 s; Activity (Mus musculus [7]): 104.5 s
CC(=O)N[C@H]1CC[C@H](NC(=O)c2ccccc2)CC1 | Non-toxic | Non-toxic | – | – | inactive | –
CC(C)S(=O)(=O)N(C)c1ccc(NC(=O)c2ccccc2)cc1 | Non-toxic | Non-toxic | – | 0.01 mg/kg | – | Activity (Mus musculus [10]): 20.6 s; Activity (Mus musculus [11]): 66.7 s
CC(C)S(=O)(=O)N(C)c1ccc(N(C)S(=O)(=O)c2ccc(F)cc2)cc1 | Non-toxic | Non-toxic | 1 mg/kg | 0.01 mg/kg | – | Activity (Mus musculus [10]): 18.8 s; Activity (Mus musculus [12]): 30 s; Activity (Mus musculus [13]): 158.6 s; Activity (Mus musculus [11]): 70.5 s
CCC(=O)N[C@H]1CC[C@H](NC(=O)CC)CC1 | Non-toxic | Non-toxic | – | – | inactive | –
CCC(=O)N[C@H]1CC[C@@H](NS(=O)(=O)c2ccc(F)cc2)CC1 | Non-toxic | Non-toxic | 10 mg/kg | 0.1 mg/kg | – | Activity (Mus musculus [1]): 25.3 s; Activity (Mus musculus [3]): 162.9 s; Activity (Mus musculus [14]): 89.1 s; Activity (Mus musculus [15]): 16.8 s
CC(C)S(=O)(=O)N[C@H]1CC[C@H](NC(=O)c2ccccc2)CC1 | Non-toxic | Non-toxic | – | – | inactive | –
O=C(N[C@H]1CC[C@H](NS(=O)(=O)c2ccc(F)cc2)CC1)c1ccccc1 | Non-toxic | Non-toxic | – | – | inactive | –
O=C1c2ccccc2C2CN(S(=O)(=O)c3ccc(F)cc3)CCN12 (stereo not drawn) | Non-toxic | Non-toxic | – | 0.1 mg/kg | – | Activity (Mus musculus [14]): 74.5 s; Activity (Mus musculus [15]): 15.6 s
CC(C)S(=O)(=O)N1CCN2C(=O)CCC2C1 (stereo not drawn) | Non-toxic | Non-toxic | 10 mg/kg | – | – | Activity (Mus musculus [1]): 13.6 s; Activity (Mus musculus [3]): 61.5 s
CCC(=O)Nc1ccc(NS(=O)(=O)C(C)C)cc1 | Non-toxic | Non-toxic | – | – | inactive | –
CCC(=O)N[C@H]1CC[C@H](NC(=O)c2ccccc2)CC1 | Non-toxic | Non-toxic | – | – | inactive | –
CC(=O)N1CCN2C(=O)c3ccccc3C2C1 (stereo not drawn) | Non-toxic | Non-toxic | – | – | inactive | –
CC(C)S(=O)(=O)Nc1ccc(NS(=O)(=O)c2ccc(F)cc2)cc1 | Non-toxic | Non-toxic | 10 mg/kg | 1 mg/kg | – | Activity (Mus musculus [1]): 21.1 s; Activity (Mus musculus [3]): 125.2 s; Activity (Mus musculus [5]): 19.1 s; Activity (Mus musculus [7]): 76.3 s
CC(=O)Nc1ccc(NS(=O)(=O)C(C)C)cc1 | Non-toxic | Non-toxic | – | – | inactive | –
CC(C)S(=O)(=O)N1CCN2C(=O)c3ccccc3C2C1 (stereo not drawn) | Non-toxic | Non-toxic | – | 1 mg/kg | – | Activity (Mus musculus [5]): 16.3 s; Activity (Mus musculus [7]): 85.5 s
CCC(=O)N1CCN2C(=O)c3ccccc3C2C1 (stereo not drawn) | Non-toxic | Non-toxic | – | – | inactive | –
CCC(=O)Nc1ccc(NS(=O)(=O)c2ccc(F)cc2)cc1 | Non-toxic | Non-toxic | – | – | inactive | –
CC(=O)Nc1ccc(NS(=O)(=O)c2ccc(F)cc2)cc1 | Non-toxic | Non-toxic | – | – | inactive | –
O=C(Nc1ccc(NS(=O)(=O)c2ccc(F)cc2)cc1)c1ccccc1 | Non-toxic | Non-toxic | – | – | inactive | –
CC(C)S(=O)(=O)Nc1ccc(NC(=O)c2ccccc2)cc1 | Non-toxic | Non-toxic | 1 mg/kg | 10 mg/kg | – | Activity (Mus musculus [16]): 88.1 s; Activity (Mus musculus [12]): 22.1 s; Activity (Mus musculus [13]): 116.7 s; Activity (Mus musculus [17]): 16.8 s
CC(C)S(=O)(=O)N(C)c1ccc(N(C)C(=O)c2ccccc2)cc1 | Non-toxic | Non-toxic | 1 mg/kg | 0.01 mg/kg | – | Activity (Mus musculus [10]): 20.7 s; Activity (Mus musculus [12]): 19.6 s; Activity (Mus musculus [13]): 123.6 s; Activity (Mus musculus [11]): 91.8 s
CC(=O)Nc1ccc(NC(=O)c2ccccc2)cc1 | Non-toxic | Non-toxic | – | – | inactive | –
CCC(=O)N[C@H]1CC[C@@H](NC(=O)CC)CC1 | Non-toxic | Non-toxic | 10 mg/kg | 1 mg/kg | – | Activity (Mus musculus [1]): 34.8 s; Activity (Mus musculus [3]): 165.2 s; Activity (Mus musculus [5]): 17.8 s; Activity (Mus musculus [7]): 106.2 s
CC(C)S(=O)(=O)Nc1ccc(N(C)S(=O)(=O)c2ccc(F)cc2)cc1 | Non-toxic | Non-toxic | 1 mg/kg | 0.1 mg/kg | – | Activity (Mus musculus [12]): 26.2 s; Activity (Mus musculus [13]): 149.8 s; Activity (Mus musculus [14]): 103.6 s; Activity (Mus musculus [15]): 20.2 s
CC(=O)N1CCN(C(=O)c2ccccc2)CC1 | Non-toxic | Non-toxic | – | 10 mg/kg | – | Activity (Mus musculus [16]): 119 s; Activity (Mus musculus [17]): 11.3 s

From ChEMBL document CHEMBL1151695, “Design, synthesis and preliminary pharmacological evaluation of new analogues of DM232 (unifiram) and DM235 (sunifiram) as cognition modulators” (Bioorg Med Chem, 2008)
